# Active and inactive are the calls of the source. No cut-off for these calls is given here.
# What was measured:
# [1] = Cytotoxicity against mouse RAW264.7 cells assessed as cell viability at 40 uM after 4 hrs by MTT assay relative to control; type: cell-based; conditions: read-out: Activity
# In short: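 RAW 264.7 cells plated at 3 × 10^5 cells/mL in phenol red-free 10% FBS–DMEM, incubated 24 h, then treated with compound plus 1 μg/mL LPS for 20 h. After the Griess step, MTT was added (final 500 μg/mL) for 4 h at 37 °C. Formazan dissolved in DMSO, A570 read; survival taken relative to control; triplicate.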
# RAW264.7 [2] = assay: Antiinflammatory activity in mouse RAW264.7 cells assessed as inhibition LPS-induced IL-1beta mRNA expression at 10 uM after 4 hrs by RT-PCR analysis relative to control; type: functional
# In short: (§1)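 RAW 264.7 cells stimulated with LPS (1 μg/mL) with or without compound for 4 h. Total RNA was isolated and cytokine mRNA was analysed by RT-PCR: 94 °C 4 min, then 25−30 cycles of 94/55/72 °C for 30 s each, then 72 °C 5 min. Products were run on 2% agarose and stained with SYBR-Safe. Triplicate, representative of three experiments.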
# JNK1/JNK2 (Mus musculus) = JNK1/JNK2 (Mus musculus) (UniProt Q91Y86+Q9WTU6); assay: Inhibition LPS-induced JNK1/2 phosphorylation at Thr183/[…] in mouse RAW264.7 cells at 10 uM administered 30 mins prior to LPS challenge measured after 30 mins by Western blotting analysis; type: cell-based
# In short: (§2)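 RAW 264.7 cells pretreated with compound for 30 min, then stimulated with LPS for 30 min. Protein extracts were Western blotted for phosphorylated ERK and JNK (SDS-PAGE, PVDF, ECL detection).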
# [3] = biological target: Mitogen-activated protein kinase 1 and 3 (ERK2 and ERK1) (Mus musculus) (UniProt P63085+Q63844); assay: Inhibition LPS-induced ERK1/2 phosphorylation at Thr202/Tyr204 in mouse RAW264.7 cells at 10 uM administered 30 mins prior to LPS challenge measured after 30 mins by Western blotting analysis; type: cell-based; in short: as §2
# [4] = biological target: MAP kinase p38 (Mus musculus) (UniProt P47811+O08911+Q9WUI1+Q9Z1B7); assay: Inhibition LPS-induced p38 kinase phosphorylation in mouse RAW264.7 cells at 10 to 40 uM administered 30 mins prior to LPS challenge measured after 30 mins by Western blotting analysis; type: cell-based
# In short: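 RAW 264.7 cells pretreated with compound for 30 min, then stimulated with LPS for an additional 30 min. Lysates resolved by 6−15% SDS-PAGE and blotted to PVDF. Primary antibodies were applied overnight at 4 °C and secondary antibodies for 2 h at room temperature. Detection by ECL. Tests in triplicate; blots representative of three separate experiments.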
# Rattus norvegicus = assay: Antiinflammatory activity in rat paw edema model assessed as inhibition of carrageenan-induced paw edema at 20 mg/kg, po administered 30 mins prior to carrageenan challenge measured after 4 hrs relative to vehicle-treated control; type: functional
# In short: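 Male Sprague–Dawley rats (150–170 g, 5 weeks old); compound dissolved in 0.5% CMC-Na and given orally 30 min before subplantar injection of 0.1 mL 1% carrageenan suspension in saline into the right hind paw, with saline injected into the left. Paw volume read by plethysmometer at 0 h and up to 6 h; n = 6.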
# RAW264.7 [5] = assay: Antiinflammatory activity in mouse RAW264.7 cells assessed as inhibition of LPS-induced iNOS protein expression at 10 uM after 16 hrs by Western blotting analysis relative to control; type: functional
# In short: (§3)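 RAW 264.7 cells given LPS (1 μg/mL) with or without compound for 16 h. Cell lysates were Western blotted for iNOS and COX-2 (6−15% SDS-PAGE, PVDF, ECL detection). Performed in triplicate.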
# RAW264.7 [6] = assay: Antiinflammatory activity in mouse RAW264.7 cells assessed as inhibition of LPS-induced COX2 protein expression at 40 uM after 16 hrs by Western blotting analysis relative to control; type: functional; in short: as §3
# [7] = biological target: T1, Nuclear factor NF-kappa-B p105 subunit (Mus musculus) (UniProt P25799); assay: Inhibition of LPS-induced NF-kappaB p50 binding to DNA in mouse RAW264.7 cells at 10 to 40 uM after 1.5 hrs by spectrophotometry in presence of wild type oligonucleotide; type: cell-based
# T1 sequence (whole entry): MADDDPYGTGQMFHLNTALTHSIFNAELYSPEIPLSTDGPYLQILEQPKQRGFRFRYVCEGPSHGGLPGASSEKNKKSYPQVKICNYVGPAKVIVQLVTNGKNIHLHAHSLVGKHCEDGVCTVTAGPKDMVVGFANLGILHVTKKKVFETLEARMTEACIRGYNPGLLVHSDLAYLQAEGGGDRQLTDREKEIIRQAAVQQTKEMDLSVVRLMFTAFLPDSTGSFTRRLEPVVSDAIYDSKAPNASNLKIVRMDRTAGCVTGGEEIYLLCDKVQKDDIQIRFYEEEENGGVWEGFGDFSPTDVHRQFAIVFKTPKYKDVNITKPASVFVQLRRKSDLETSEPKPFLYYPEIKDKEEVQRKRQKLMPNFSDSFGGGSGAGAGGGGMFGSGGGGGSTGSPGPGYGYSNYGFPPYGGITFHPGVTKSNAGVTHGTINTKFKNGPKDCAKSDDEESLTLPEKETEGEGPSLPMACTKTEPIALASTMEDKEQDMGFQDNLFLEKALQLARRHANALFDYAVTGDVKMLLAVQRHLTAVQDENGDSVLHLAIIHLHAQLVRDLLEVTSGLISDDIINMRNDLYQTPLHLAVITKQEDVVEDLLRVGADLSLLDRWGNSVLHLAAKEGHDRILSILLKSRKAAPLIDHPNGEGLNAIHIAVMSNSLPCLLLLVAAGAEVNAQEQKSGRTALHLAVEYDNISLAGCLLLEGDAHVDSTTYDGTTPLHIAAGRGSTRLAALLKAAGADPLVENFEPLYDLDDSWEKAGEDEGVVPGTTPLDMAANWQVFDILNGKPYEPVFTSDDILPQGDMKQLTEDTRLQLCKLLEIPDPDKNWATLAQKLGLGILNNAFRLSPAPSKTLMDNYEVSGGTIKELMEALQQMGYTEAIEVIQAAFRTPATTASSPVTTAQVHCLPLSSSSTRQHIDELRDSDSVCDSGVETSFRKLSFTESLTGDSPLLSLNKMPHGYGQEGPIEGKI
# RAW264.7 [8] = assay: Antiinflammatory activity in mouse RAW264.7 cells assessed as inhibition LPS-induced IL-1beta protein expression at 20 uM after 4 hrs by Western blotting analysis; type: functional
# In short: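 RAW 264.7 cells stimulated with LPS (1 μg/mL) with or without compound for 4 h. Lysates were resolved by 6−15% SDS-PAGE and blotted to PVDF. Blocked in 5% milk/PBST, primary antibody overnight at 4 °C, secondary antibody 2 h, detected by ECL. Triplicate, representative of three experiments.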
# RAW264.7 [9] = assay: Antiinflammatory activity in mouse RAW264.7 cells assessed as inhibition LPS-induced IL-1beta mRNA expression at 40 uM after 4 hrs by RT-PCR analysis relative to control; type: functional; in short: as §1
# Chain of JNK1/JNK2 (Mus musculus) (Q91Y86 whole entry, looked up): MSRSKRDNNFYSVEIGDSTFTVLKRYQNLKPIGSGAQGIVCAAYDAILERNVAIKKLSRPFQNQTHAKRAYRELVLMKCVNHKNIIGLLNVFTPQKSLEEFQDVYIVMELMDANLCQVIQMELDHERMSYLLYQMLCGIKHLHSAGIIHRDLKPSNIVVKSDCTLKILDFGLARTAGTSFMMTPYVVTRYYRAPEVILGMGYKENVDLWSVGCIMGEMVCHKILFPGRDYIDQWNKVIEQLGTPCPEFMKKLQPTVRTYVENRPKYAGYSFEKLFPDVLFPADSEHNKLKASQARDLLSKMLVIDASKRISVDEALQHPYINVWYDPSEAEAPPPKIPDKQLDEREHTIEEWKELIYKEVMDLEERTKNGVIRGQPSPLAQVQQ
# Chain of JNK1/JNK2 (Mus musculus) (Q9WTU6 whole entry, looked up): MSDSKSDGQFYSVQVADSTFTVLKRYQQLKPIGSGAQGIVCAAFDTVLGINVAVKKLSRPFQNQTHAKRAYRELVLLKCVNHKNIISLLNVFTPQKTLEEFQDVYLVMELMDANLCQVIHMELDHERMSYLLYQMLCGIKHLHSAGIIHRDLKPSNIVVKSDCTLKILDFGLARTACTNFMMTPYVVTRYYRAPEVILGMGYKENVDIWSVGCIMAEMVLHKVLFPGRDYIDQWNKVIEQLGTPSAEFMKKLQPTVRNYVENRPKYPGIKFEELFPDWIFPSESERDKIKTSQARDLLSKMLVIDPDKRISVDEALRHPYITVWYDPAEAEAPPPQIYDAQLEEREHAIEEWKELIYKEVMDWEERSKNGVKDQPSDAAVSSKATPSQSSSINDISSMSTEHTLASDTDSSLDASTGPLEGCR
# Chain of Mitogen-activated protein kinase 1 and 3 (ERK2 and ERK1) (Mus musculus) (P63085 whole entry, looked up): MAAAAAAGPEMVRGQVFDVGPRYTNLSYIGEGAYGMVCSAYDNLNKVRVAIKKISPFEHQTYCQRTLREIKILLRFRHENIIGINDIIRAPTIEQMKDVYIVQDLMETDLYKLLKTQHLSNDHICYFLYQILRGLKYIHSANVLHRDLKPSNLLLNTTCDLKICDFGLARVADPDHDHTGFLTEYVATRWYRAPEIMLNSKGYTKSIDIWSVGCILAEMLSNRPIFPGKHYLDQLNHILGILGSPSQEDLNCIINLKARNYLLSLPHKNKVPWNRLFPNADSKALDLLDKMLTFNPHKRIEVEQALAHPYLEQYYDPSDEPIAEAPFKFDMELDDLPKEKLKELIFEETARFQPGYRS
# Chain of Mitogen-activated protein kinase 1 and 3 (ERK2 and ERK1) (Mus musculus) (Q63844 whole entry, looked up): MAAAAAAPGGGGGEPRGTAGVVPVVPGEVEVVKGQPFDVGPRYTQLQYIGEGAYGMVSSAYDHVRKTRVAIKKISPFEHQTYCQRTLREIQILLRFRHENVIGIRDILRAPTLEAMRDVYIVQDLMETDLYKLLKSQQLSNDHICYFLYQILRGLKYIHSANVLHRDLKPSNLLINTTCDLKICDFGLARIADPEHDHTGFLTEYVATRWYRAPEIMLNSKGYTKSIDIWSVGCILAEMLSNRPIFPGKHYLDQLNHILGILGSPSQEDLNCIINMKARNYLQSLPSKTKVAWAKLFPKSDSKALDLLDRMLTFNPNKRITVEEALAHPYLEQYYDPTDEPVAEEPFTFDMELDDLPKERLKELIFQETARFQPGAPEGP
structure (smiles),measurement,setting,value
C=C1C(=O)O[C@@H]2[C@@H]3[C@@]4(C=C[C@@]3(C)[C@]3(C4)C(=O)O[C@@H]4[C@H]5C(C)=CC[C@H]5[C@](C)(O)C[C@H](OC(C)=O)[C@H]43)[C@](C)(O)CC[C@@H]12,"viability at 4 h, 40 µM",[1],83%
same,fold change (FC),RAW264.7 [2],0.26
same,inhibition,RAW264.7 [2],Active
same,fold change (FC),JNK1/JNK2 (Mus musculus),0.71
same,inhibition,JNK1/JNK2 (Mus musculus),Active
same,fold change (FC),[3],0.76
same,inhibition,[3],Active
same,inhibition,[4],inactive
same,inhibition in vivo at 20 mg/kg,Rattus norvegicus,35%
same,fold change (FC),RAW264.7 [5],0.61
same,fold change (FC),RAW264.7 [6],0.15
same,inhibition,[7],inactive
same,fold change (FC),RAW264.7 [8],0.67
same,fold change (FC),RAW264.7 [9],0.21

# Source: ChEMBL document CHEMBL3259611, “Suppression of inflammatory responses by handelin, a guaianolide dimer from Chrysanthemum boreale, via downregulation of NF-κB signaling and pro-inflammatory cytokine production” (J Nat Prod, 2014)
